Source: ChEMBL document CHEMBL3425450, “Neuroactive Steroids. 1. Positive Allosteric Modulators of the (γ-Aminobutyric Acid)A Receptor: Structure-Activity Relationships of Heterocyclic Substitution at C-21” (J Med Chem, 2015)
In brackets after ≈: the same amount, converted by molar mass.

How the values were obtained:
[1] = biological target: GABA-A receptor; agonist GABA site; experiment: Positive allosteric modulation of recombinant alpha4beta3delta GABAA receptor (unknown origin) expressed in CHO cells assessed as potentiation of GABA-induced channel current treated for 30 s prior to GABA stimulation for 2s by manual patch assay; type: cell-based, Homo sapiens
[2] = Clearance in human liver microsomes at 10 uM after 60 mins by HPLC-MS/MS analysis; type: ADME
[3] = Retention time of the compound by LC-MS analysis; type: physicochemical
How it was run: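 Eluents were water and acetonitrile, each with TFA, run as a 5 to 95% acetonitrile gradient over 1.5 min at 1.5 mL/min. Capillary voltage was 3.5 kV and fragmentor voltage 50 V.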

[4] = biological target: GABA-A receptor; agonist GABA site; experiment: Positive allosteric modulation of recombinant alpha1beta2gamma2 GABAA receptor (unknown origin) expressed in LTK cells assessed as potentiation of GABA-induced channel current treated for 30 s prior to GABA stimulation for 2s by Q-patch assay; type: cell-based, Homo sapiens
[5] = Ratio of drug level in brain to plasma in Sprague-Dawley rat at 5 mg/kg, iv after 30 mins by LC-MS/MS analysis; type: ADME, organism-based; set-up: dose 5 mg/kg, route intravenous; conditions: read-out: BPR
How it was run: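 Brain and plasma were sampled at a single point 30 min after the i.v. 5 mpk dose. The ratio was calculated from mean concentrations of 2 rats.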

[6] = Clearance in mouse liver microsomes at 10 uM after 60 mins by HPLC-MS/MS analysis; type: ADME
[7] = biological target: GABA-A receptor; anion channel; experiment: Displacement of [3H]TBPS from GABAA receptor in Sprague-Dawley rat brain cortical membrane after 90 mins by liquid scintillation spectrometry
[8] = Oral bioavailability in Sprague-Dawley rat at 20 mg/kg by LC-MS/MS analysis; type: ADME, organism-based; conditions: in vivo
How it was run: (§1)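 Rats were dosed i.v. at 5 mpk and orally at 20 mpk. Clearance and oral bioavailability were calculated from mean plasma concentrations of 2 rats.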

[9] = Clearance in Sprague-Dawley rat at 5 mg/kg, iv and 20 mg/kg, po by LC-MS/MS analysis; type: ADME, organism-based; conditions: in vivo; how it was run: as §1
[10] = Lipophilicity, log D of the compound at 20 uM at pH 7.4 by HPLC-MS/MS analysis; type: physicochemical; conditions: buffer
[11] = Aqueous solubility of the compound at pH 7.4 by HPLC-MS/MS analysis; type: physicochemical; conditions: buffer
[12] = Clearance in rat liver microsomes at 10 uM after 60 mins by HPLC-MS/MS analysis; type: ADME
[13] = biological target: GABA-A receptor; alpha-1/beta-2/gamma-2 (Homo sapiens) (UniProt P14867+P47870+P18507); experiment: Selectivity ratio of EC50 for recombinant alpha1beta2gamma2 GABAA receptor (unknown origin) expressed in LTK cells to EC50 for recombinant alpha4beta3delta GABAA receptor (unknown origin) expressed in CHO cells; type: cell-based

C[C@@]1(O)CC[C@H]2[C@H](CC[C@@H]3[C@@H]2CC[C@]2(C)[C@@H](C(=O)Cn4nccn4)CC[C@@H]32)C1
EC50 [1]: 240 nM | CLhep predicted at 10 µM [2]: 3.17 mL/min/kg | Retention_time [3]: 0.87 min | EC50 [4]: 125 nM | Kp at 0.5 h [5]: 1.8 | CLhep predicted at 10 µM [6]: 67.5 mL/min/kg | IC50 [7]: 11 nM | bioavailability [8]: 27% | clearance [9]: 38.3 mL/min/kg | logD at 20 µM [10]: 4.6 | solubility [11]: 7.3 µM (≈ 2.81 µg/mL) | CLhep predicted at 10 µM [12]: 45 mL/min/kg

C[C@@]1(O)CC[C@H]2[C@H](CC[C@@H]3[C@@H]2CC[C@]2(C)[C@@H](C(=O)Cn4cc5ccncc5n4)CC[C@@H]32)C1
EC50 [1]: 178 nM | CLhep predicted at 10 µM [2]: 4.5 mL/min/kg | Retention_time [3]: 0.75 min | EC50 [4]: > 3000 nM | Kp at 0.5 h [5]: 2.1 | CLhep predicted at 10 µM [6]: 33.8 mL/min/kg | IC50 [7]: 16 nM | bioavailability [8]: 40% | clearance [9]: 58.3 mL/min/kg | logD at 20 µM [10]: 4.7 | solubility [11]: 1.2 µM (≈ 0.523 µg/mL) | CLhep predicted at 10 µM [12]: 55.7 mL/min/kg | Ratio EC50 [13]: > 17

C[C@@]1(O)CC[C@H]2[C@H](CC[C@@H]3[C@@H]2CC[C@]2(C)[C@@H](C(=O)Cn4ncnn4)CC[C@@H]32)C1
EC50 [1]: 345 nM | CLhep predicted at 10 µM [2]: 5.5 mL/min/kg | Retention_time [3]: 0.87 min | EC50 [4]: 1150 nM | Kp at 0.5 h [5]: 2.3 | CLhep predicted at 10 µM [6]: 67.5 mL/min/kg | IC50 [7]: 6 nM | bioavailability [8]: 41% | clearance [9]: 18.3 mL/min/kg | logD at 20 µM [10]: 4.5 | solubility [11]: 2.5 µM (≈ 0.966 µg/mL) | CLhep predicted at 10 µM [12]: 39.3 mL/min/kg

C[C@@]1(O)CC[C@H]2[C@H](CC[C@@H]3[C@@H]2CC[C@]2(C)[C@@H](C(=O)Cn4cc5ncccc5n4)CC[C@@H]32)C1
EC50 [1]: 343 nM | CLhep predicted at 10 µM [2]: 4.5 mL/min/kg | Retention_time [3]: 0.81 min | EC50 [4]: > 3000 nM | Kp at 0.5 h [5]: 1.3 | CLhep predicted at 10 µM [6]: 60 mL/min/kg | IC50 [7]: 6 nM | bioavailability [8]: 1.5% | clearance [9]: 73.3 mL/min/kg | logD at 20 µM [10]: 4.7 | solubility [11]: 12.4 µM (≈ 5.4 µg/mL) | CLhep predicted at 10 µM [12]: 55.7 mL/min/kg | Ratio EC50 [13]: > 8

C[C@@]1(O)CC[C@H]2[C@@H](CC[C@@H]3[C@@H]2CC[C@]2(C)[C@@H](C(=O)Cn4ncnn4)CC[C@@H]32)C1
EC50 [1]: 292 nM | CLhep predicted at 10 µM [2]: 1.67 mL/min/kg | Retention_time [3]: 0.88 min | EC50 [4]: 945 nM | Kp at 0.5 h [5]: 2 | CLhep predicted at 10 µM [6]: 33.8 mL/min/kg | IC50 [7]: 31 nM | bioavailability [8]: 67% | clearance [9]: 8.33 mL/min/kg | logD at 20 µM [10]: 4.5 | solubility [11]: 0.9 µM (≈ 0.348 µg/mL) | CLhep predicted at 10 µM [12]: 14.3 mL/min/kg
